{"source": "ChEMBL document CHEMBL5712071", "about": "“BET bromodomain protein inhibition is a therapeutic option for medulloblastoma” (Oncotarget, 2013)", "key": {"Daoy [1]": {"system": "Daoy", "assay": "Anti-proliferative activity against human Daoy cells assessed as reduction in cell viability incubated for 120 hrs by MTT assay", "type": "functional, cell-based", "in_short": "(§1)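 Cells seeded in triplicate at 2 × 10^3 per well and allowed to adhere for 24h. JQ1 was given as serial dilutions in full medium, 1nM-6µM, from a 10 mM DMSO stock. Viability was read by MTT at each time point and IC50 derived from dose-response curves. Culture media were RPMI 1640/10% FCS for HD-MB3 (plus 1% NEAA), ONS-76, Daoy and UW-228, and EMEM/10% FCS for D-283 and D-341.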"}, "HD-MB03 [2]": {"system": "HD-MB03", "assay": "Anti-proliferative activity against human HD-MB03 cells assessed as reduction in cell viability incubated for 72 hrs by MTT assay", "type": "functional, cell-based", "settings": "HD-MB03, 72 h", "in_short": "as §1"}, "HD-MB03 [3]": {"system": "HD-MB03", "assay": "Anti-proliferative activity against human HD-MB03 cells assessed as reduction in cell viability incubated for 120 hrs by MTT assay", "type": "functional, cell-based", "settings": "HD-MB03, 120 h", "in_short": "as §1"}, "ONS-76 [4]": {"system": "ONS-76", "assay": "Anti-proliferative activity against human ONS-76 cells assessed as reduction in cell viability incubated for 96 hrs by MTT assay", "type": "functional, cell-based", "settings": "ONS-76, 96 h", "in_short": "as §1"}, "UW228 [5]": {"system": "UW228", "assay": "Anti-proliferative activity against human UW228 cells assessed as reduction in cell viability incubated for 48 hrs by MTT assay", "type": "functional, cell-based", "settings": "UW228, 48 h", "in_short": "as §1"}, "UW228 [6]": {"system": "UW228", "assay": "Anti-proliferative activity against human UW228 cells assessed as reduction in cell viability incubated for 72 hrs by MTT assay", "type": "functional, cell-based", "settings": "UW228, 72 h", "in_short": "as §1"}, "D341 cell line [7]": {"system": "D341 cell line", "assay": "Anti-proliferative activity against human D341 cells assessed as reduction in cell viability incubated for 120 hrs by MTT assay", "type": "functional, cell-based", "settings": "D341, 120 h", "in_short": "as §1"}, "D283 Med [8]": {"system": "D283 Med", "assay": "Anti-proliferative activity against human D283 cells assessed as reduction in cell viability incubated for 72 hrs by MTT assay", "type": "functional, cell-based", "in_short": "as §1"}, "D283 Med [9]": {"system": "D283 Med", "assay": "Anti-proliferative activity against human D283 cells assessed as reduction in cell viability incubated for 96 hrs by MTT assay", "type": "functional, cell-based", "in_short": "as §1"}, "D283 Med [10]": {"system": "D283 Med", "assay": "Induction of apoptosis in human D283 cells assessed as increase in population of cells in sub-G1 phase at 500 nM incubated for 72 hrs by ELISA", "type": "functional, cell-based"}, "UW228 [11]": {"system": "UW228", "assay": "Induction of apoptosis in human UW228 cells assessed as increase in population of cells in sub-G1 phase at 500 nM incubated for 72 hrs by ELISA", "type": "functional, cell-based", "in_short": "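Cell death ELISA on ONS-76 or UW-228 cells seeded 2 × 10^3 per well in triplicate and allowed 24h to adhere. Treated with 500 nM JQ1 or DMSO for 72h, then apoptotic cell death measured by Cell Death Detection ELISA per kit protocol. Experiments repeated at least 3 times.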"}, "D341 cell line [12]": {"system": "D341 cell line", "assay": "Induction of apoptosis in human D341 cells assessed as increase in population of cells in G1 phase at 500 nM incubated for 72 hrs by ELISA", "type": "functional, cell-based"}, "ONS-76 [13]": {"system": "ONS-76", "assay": "Induction of apoptosis in human ONS-76 cells assessed as increase in population of cells in G1 phase at 500 nM incubated for 72 hrs by ELISA", "type": "functional, cell-based"}, "D341 cell line [14]": {"system": "D341 cell line", "assay": "Induction of apoptosis in human D341 cells assessed as increase in population of cells in sub-G1 phase at 500 nM incubated for 72 hrs by flow cytometry", "type": "functional, cell-based", "in_short": "(§2)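 Cells were cultured with 500 nM JQ1 or DMSO control, trypsinised and washed 3 times in PBS. DNA was stained with propidium iodide for 15 min and DNA content analysed by flow cytometry to give G1 and sub-G1 fractions.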"}, "Daoy [15]": {"system": "Daoy", "assay": "Induction of apoptosis in human Daoy cells assessed as increase in population of cells in sub-G1 phase at 500 nM incubated for 72 hrs by flow cytometry", "type": "functional, cell-based", "in_short": "as §2"}, "D283 Med [16]": {"system": "D283 Med", "assay": "Induction of apoptosis in human D283 cells assessed as increase in population of cells in G1 phase at 500 nM incubated for 72 hrs by flow cytometry", "type": "functional, cell-based", "in_short": "as §2"}, "Daoy [17]": {"system": "Daoy", "assay": "Antiproliferative activity against human Daoy cells at 500 nM incubated for 72 hrs by BrdU ELISA method", "type": "functional, cell-based", "in_short": "(§3)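 Cells seeded in triplicate at 2 × 10^3 per well with 24h adherence, then treated with 500 nM JQ1 or DMSO control for 72h. Proliferation was measured by BrdU incorporation ELISA. Experiments were run independently at least 3 times.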"}, "UW228 [18]": {"system": "UW228", "assay": "Antiproliferative activity against human UW228 cells at 500 nM incubated for 72 hrs by BrdU ELISA method", "type": "functional, cell-based", "in_short": "as §3"}, "D341 cell line [19]": {"system": "D341 cell line", "assay": "Antiproliferative activity against human D341 cells at 500 nM incubated for 72 hrs by BrdU ELISA method", "type": "functional, cell-based", "in_short": "as §3"}, "HD-MB03 [20]": {"system": "HD-MB03", "assay": "Antitumor activity against human HD-MB03 cells xenografted in female athymic (nu/nu) mouse assessed as delay in time required for tumor growth to an average of 1000 mm3 at 50 mg/kg, ip for 28 days relative to untreated control", "type": "functional", "settings": "time 28 day", "in_short": "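Female athymic nu/nu mice, 4 weeks old, received 2 × 10^7 HD-MB3 cells in Matrigel subcutaneously in the left flank. At 150–200 mm3 they were randomised, n=7 per group, to JQ1 50 mg/kg ip daily or vehicle for 28 days or until tumours exceeded 1000 mm3. Calipers were used, with volume = (breadth × length × height)/2. Time to 1000 mm3 was analysed by Kaplan-Meier.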"}, "HD-MB03 [21]": {"system": "HD-MB03", "assay": "Inhibition of BRD4 female athymic (nu/nu) mouse xenografted with human HD-MB03 cells as reduction in MYC protein expression in tumor at 50 mg/kg, ip administered at 0, 12, 24 and 36 hrs over 2-day course by Western blot analysis", "type": "functional, organism-based", "in_short": "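Same flank HD-MB3 xenografts in female nu/nu mice. Given 4 i.p. doses of JQ1 50 mg/kg (or DMSO) at 0, 12, 24 and 36h; tumours excised 4h after the last dose and snap-frozen. MYC measured by RT-PCR (mean ± S.D.) or western blot with β-actin loading control, 3 tumours per group.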"}, "Mus musculus": {"system": "Mus musculus", "assay": "[…] of cell proliferation in female athymic (nu/nu) mouse xenografted with human HD-MB03 cells as reduction in number of proliferating cells in tumor at 50 mg/kg, ip administered at 0, 12, 24 and 36 hrs over 2-day course by immunostaining and hematoxylin-eosin staining", "type": "functional, organism-based", "in_short": "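HD-MB3 cells in Matrigel (2 × 10^7) injected subcutaneously into the left flank of 4-week-old female nu/nu mice. Given JQ1 50 mg/kg i.p. or DMSO vehicle at 0, 12, 24 and 36h; killed 4h after the last dose. Fixed 5 µm tumour sections underwent pH 6.0 retrieval and Ki67 (1:25) immunostaining with H&E; positive cells quantified, 3 tumours per group.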"}, "[22]": {"biological_target": "Bromodomain-containing protein 4 (Homo sapiens) (UniProt O60885)", "settings": "ONS-76, dose 500.0 nM, time 72.0 hrs"}, "[23]": {"biological_target": "Bromodomain-containing protein 4 (Homo sapiens) (UniProt O60885)", "settings": "UW228, dose 500.0 nM, time 72.0 hrs"}, "[24]": {"biological_target": "Bromodomain-containing protein 4 (Homo sapiens) (UniProt O60885)", "settings": "D341 cell line, dose 500.0 nM, time 72.0 hrs"}, "[25]": {"biological_target": "Bromodomain-containing protein 4 (Homo sapiens) (UniProt O60885)", "settings": "HD-MB03, dose 500.0 nM, time 72.0 hrs"}}, "note": "pIC50: −log10 of the molar value. The source made the active and inactive calls. No cut-off for these calls is given here.", "data": [{"smiles": "Cc1sc2c(c1C)C(c1ccc(Cl)cc1)=N[C@@H](CC(=O)OC(C)(C)C)c1nnc(C)n1-2", "values": [{"measurement": "pIC50", "setting": "Daoy [1]", "result": 6.26}, {"measurement": "pIC50", "setting": "HD-MB03 [2]", "result": 7.11}, {"measurement": "pIC50", "setting": "HD-MB03 [3]", "result": 6.82}, {"measurement": "pIC50", "setting": "ONS-76 [4]", "result": 6.76}, {"measurement": "pIC50", "setting": "UW228 [5]", "result": "< 6.00"}, {"measurement": "pIC50", "setting": "UW228 [6]", "result": "< 6.00"}, {"measurement": "pIC50", "setting": "D341 cell line [7]", "result": 6.57}, {"measurement": "pIC50", "setting": "D283 Med [8]", "result": 6.32}, {"measurement": "pIC50", "setting": "D283 Med [9]", "result": 6.59}, {"measurement": "Activity", "setting": "D283 Med [10]", "result": "Active"}, {"measurement": "Activity", "setting": "UW228 [11]", "result": "Active"}, {"measurement": "Activity", "setting": "D341 cell line [12]", "result": "Active"}, {"measurement": "Activity", "setting": "ONS-76 [13]", "result": "Active"}, {"measurement": "Activity", "setting": "D341 cell line [14]", "result": "Active"}, {"measurement": "Activity", "setting": "Daoy [15]", "result": "Active"}, {"measurement": "Activity", "setting": "D283 Med [16]", "result": "Active"}, {"measurement": "Activity", "setting": "Daoy [17]", "result": "Active"}, {"measurement": "Activity", "setting": "UW228 [18]", "result": "Active"}, {"measurement": "Activity", "setting": "D341 cell line [19]", "result": "Active"}, {"measurement": "Time", "setting": "HD-MB03 [20]", "result": 8, "unit": "days"}, {"measurement": "inhibition", "setting": "HD-MB03 [21]", "result": "Active"}, {"measurement": "Activity", "setting": "Mus musculus", "result": "Active"}, {"measurement": "inhibition", "setting": "[22]", "result": "Active"}, {"measurement": "inhibition", "setting": "[23]", "result": "Active"}, {"measurement": "inhibition", "setting": "[24]", "result": "Active"}, {"measurement": "inhibition", "setting": "[25]", "result": 10, "unit": "%"}]}]}
